Rin1-Abl PPI inh: inhibitors of Rin1-Abl protein binding, primary screen, biochemical, TR-FRET. Tyrosine-protein kinase ABL1 (Homo sapiens) + Ras and Rab interactor 1 (Homo sapiens), …. inhibition, % at 7.35 µM. actives 0.4% (n = 360,000); in the data active means inhibition above about 5%, passing the limit was not always enough
STK33 kinase inh: inhibitors of purified STK33 kinase, primary screen, biochemical, ADP-Glo luminescence, homogeneous, cell-free; MBP phosphorylation; AID 2661, 2010; actives 0.073% (n = 320,000); inhibition, % at 10 µM;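 active means inhibition at or above 25%, using the most active replicate where run in duplicate; inactive means inhibition below 25%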
DYRK1A inh: rat Dyrk1A kinase inhibitors, primary screen, biochemical, single point, plate reader. inhibition, % at 12.5 µM. ADP-Glo luminescence, NFATc1 peptide. actives 0.43% (n = 310,000). AID 504441, 2011. Dual specificity tyrosine-phosphorylation-regulated kinase 1A (Rattus norvegicus), Q63470; in the data active means inhibition above about 50%;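 further: plate controls were vehicle with enzyme for no effect and no enzyme for full effect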
GSK3B inh: human GSK3beta kinase inhibitors, primary screen, biochemical, cell-free homogeneous, HTS | GST-GSK3beta kinase, ADP-Glo luminescence, 60 min; stronger effect = lower value | actives 0.038% (n = 300,000) | activity score (negative = inhibition), % at 10 µM;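 active means more than half of replicate wells score below -50%, meaning over 50% inhibition versus plate controls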;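 further: 0% = median DMSO wells and -100% = median GW8510 positive control wells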
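Test system: GST-tagged human GSK3beta kinase, cell-free; evaluation: activity score scaled between in-plate DMSO and GW8510 controls; measured by: ADP-Glo luminescence; incubation: 60 min reaction, RT; benchmarks: DMSO and 20 µM GW8510; reagent: peptide substrate plus 25 µM ATP (final); medium: Tris/MgCl2 kinase buffer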
Arr AP2 block: inhibitors of beta-arrestin/AP2 binding, primary screen, biochemical, GPCR trafficking, flow cytometry | beta-arrestin 1 C-terminal peptide binding to AP2 beta2-adaptin appendage (human) | FITC-arrestin peptide / GST-AP2 beads; AP2 beta2 appendage carries R879A mutation | inhibition, % at 10 µM | actives 0.31% (n = 340,000) | AID 504490, 2011;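 active means inhibition above a set limit, near 3 SD of compounds lacking own fluorescence, cut at about 54% in these data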;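 further: plate controls were DMSO wells for no effect and 5 µM unlabelled arrestin peptide for full effect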
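Measured by: flow cytometry, FL1 (488/535 nm); Material: AP2 appendage R879A on GSH beads; Evaluation: percent response; Timing: pre-incubation 12 min, peptide binding 1 h, room temperature; Also added: 50 nM FITC-arrestin peptide; Medium: PBS with 0.05% Tween 20 and 0.1% BSA.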
GSK3 alpha inh: blockers of GSK3A enzyme activity – biochemical, luminescence, cell-free homogeneous, HTS, primary screen; Glycogen synthase kinase-3 alpha (Homo sapiens), P49840; GSK-3 alpha kinase, ADP-Glo luminescence, 60 min; inhibition, % at 10 µM; actives 0.1% (n = 320,000); AID 2650, 2010;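 active means more than half of replicates show inhibition above 20%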;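 further: GST-tagged GSK-3 alpha with peptide substrate and 25 µM ATP; 0% = DMSO neutral wells and 100% = GW8510 positive control wells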
Target sequence (P49840 whole entry, looked up): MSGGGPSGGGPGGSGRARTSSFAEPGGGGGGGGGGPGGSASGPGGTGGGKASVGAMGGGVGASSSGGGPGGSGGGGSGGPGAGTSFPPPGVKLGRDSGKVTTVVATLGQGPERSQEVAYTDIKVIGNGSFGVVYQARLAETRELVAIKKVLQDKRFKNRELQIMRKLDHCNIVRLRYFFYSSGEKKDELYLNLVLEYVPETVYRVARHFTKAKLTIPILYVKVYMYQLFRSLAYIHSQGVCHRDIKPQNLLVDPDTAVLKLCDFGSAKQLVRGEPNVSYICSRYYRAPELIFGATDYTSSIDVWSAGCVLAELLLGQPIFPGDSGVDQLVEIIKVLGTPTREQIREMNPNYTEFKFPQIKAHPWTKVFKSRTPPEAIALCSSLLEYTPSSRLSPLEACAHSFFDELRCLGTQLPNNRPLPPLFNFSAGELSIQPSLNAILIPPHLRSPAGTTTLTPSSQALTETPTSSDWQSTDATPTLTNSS
The depositor's hits bear a star; nt = not tested or not shown. Rows were chosen to be rich in hits. Some 0.99% of all compounds tested hit in one or more screens of this group.

SMILES	Rin1-Abl PPI inh	STK33 kinase inh	DYRK1A inh	GSK3B inh	Arr AP2 block	GSK3 alpha inh
COc1cc(/C=N/NC(=O)c2nnn(-c3nonc3N)c2-c2cccs2)ccc1O	-1.3	4.0	47.9	1.1	24.4	75.3*
CCOC(=O)c1ccc(NC(=O)NC2=NCCS2)cc1	3.6	nt	nt	nt	nt	nt
Cc1ccc(NC(=O)CC2SCCNC2=O)cc1Cl (configuration not stated)	3.6	-1.1	-4.3	-2.4	2.7	-0.5
Cc1ccc(/C=C2/Sc3ccc(C(=O)NCCN4CCOCC4)cc3NC2=O)cc1	-0.5	-0.9	nt	-2.6	-2.2	-1.5
CCOc1cc(C2C3=C(CC(C)(C)CC3=O)Nc3n[nH]c(C)c32)ccc1O (configuration not stated)	0.2	-0.7	-2.3	-61.4*	2.7	93.8*
COC(=O)c1nnn(-c2nonc2N)c1CN1CCc2ccccc21	-2.0	-1.6	4.6	-5.8	12.4	63.6*
COCCCNc1nc(N)c([N+](=O)[O-])c(Nc2ccccc2OC)n1	-2.1	-0.1	15.7	-47.7	3.6	74.0*
N#CCCn1cc(/C=N/O)c(-c2cccc([N+](=O)[O-])c2)n1	-2.4	-0.1	20.1	-26.1	9.2	63.9*
COc1ccc(/C=N/NC(=O)CCN2CCN(c3ccccc3)CC2)c(OC)c1OC	0.3	5.0	2.5	3.5	0.8	7.4
O=C1CCNc2cc3ccccc3cc21	-0.4	1.9	76.1*	2.4	21.7	6.5
Nc1nc(-c2cc(O)ccc2[N+](=O)[O-])cc(-c2ccccc2)c1[N+](=O)[O-]	-0.1	28.1*	23.4	-2.3	19.9	1.6
Cc1ccccc1NC(=S)Nc1cccc2cnccc12	-6.0	2.2	41.2	5.0	2.4	-0.5
O=S(=O)(O)c1cc(Cl)cc(N=Nc2ccc(O)cc2O)c1O	11.9	nt	-4.9	nt	13.6	nt
O=C(CSc1nnc(-c2cccnc2)n1-c1ccc(SC(F)F)cc1)N1CCCc2ccccc21	3.9	0.7	-4.7	-1.5	2.2	-1.4
CCN(CC)Cc1c(C(=O)N/N=C/c2cccs2)nnn1-c1nonc1N	2.5	-0.6	14.5	-3.1	7.4	76.2*
COc1ccc(C(=O)O/N=C(\C)c2ccccc2)cc1	-1.0	28.8*	37.4	-27.9	3.2	24.9
Oc1ccc(Nc2nc(-c3ccccc3O)nc3ccccc23)cc1	-2.0	49.1*	3.2	0.0	-2.9	-3.4
Cc1cc(Br)ccc1NC(=O)CN(C)C(=O)C1CCN(c2ncnc3sc(C)c(C)c23)CC1	-3.4	nt	30.1	nt	44.3	nt
Cc1ccc(-n2c(SCC(N)=O)nnc2-c2cccnc2)c(C)c1	1.9	0.2	-2.6	1.2	0.4	1.1
COc1c2c(c(C)c3c1C(=O)OC3)O[C@@]1(C)CC[C@@]3(O)C(C)(C)OC(=O)CC[C@]3(C)[C@H]1C2	3.1	-0.8	3.9	1.0	23.8	1.5
Cc1ccc2c(COC(=O)C3CSC4(C)CCC(=O)N34)cc(=O)oc2c1C (configuration not stated)	-1.0	-1.0	nt	nt	-5.8	1.5
COc1ccc(Cl)cc1C(=O)Nc1ccccc1N1CCN(C(=O)C(C)C)CC1	0.6	-1.0	8.0	0.2	-17.4	-0.4
COc1cccc(/C=N/NC(=O)NC23CC4CC(CC(C4)C2)C3)c1O	8.1*	-1.2	nt	0.4	-0.7	0.2
COCCn1c(SCC(=O)Nc2ccc(Cl)cn2)nc2ccccc21	-1.0	-0.7	-3.3	-76.3*	0.4	13.4
COc1cc(/C=C2\SC(=Nc3ccc(Cl)c(C(=O)O)c3)NC2=O)c(Br)c(Br)c1O	0.9	35.1*	65.0*	-15.0	5.2	22.1
CC[C@]12c3[nH]c4ccc(OC)cc4c3CCN1C(=O)C(CC(=O)NCCCn1ccnc1)C[C@@H]2C(=O)N1CCN(C(=O)c2ccco2)CC1 (some centres not stated)	6.9	nt	nt	nt	1.4	nt
N#Cc1c(-c2ccncc2)c2c([nH]c1=O)-c1ccccc1OC2	nt	-0.5	nt	-3.4	nt	7.8
COCCSc1nc2c(c(=O)[nH]c(=O)n2C)n1Cc1cccc(C)c1	11.2*	0.3	1.2	-5.9	-0.9	1.5

High-throughput results as filed in PubChem.
